Results reported in ChEMBL document CHEMBL2150968, “Development of a bifunctional chelating agent containing isothiocyanate residue for one step F-18 labeling of peptides and application for RGD labeling” (Bioorg Med Chem, 2012).

Key:
[1] = system: Pancreas; test: Drug uptake in pancreas of BALB/c nude mouse xenografted with human U87MG cells over expressing […] integrin at 0.148 MBq/0.1 mL after 60 mins by gamma counting in presence of 3 mg/kg c(RGDyk); type: ADME, organism-based, U-87MG ATCC; design: dose 3 mg/kg; settings: in vivo, 1 h
Procedure, shortened: (§1)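 Male BALB/c nude mice received 2 × 10^5 U87MG human glioma cells s.c. in the right shoulder, 11 days before tracer. Tracer was given by tail vein; blocking groups were co-injected with cold c(RGDyK) 3 mg/kg. Mice were killed at 60 min; organs and blood were weighed and gamma counted, and %ID/g was calculated. n = 8; Student's t-test.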

[2] = system: Blood; test: Drug uptake in blood of BALB/c nude mouse xenografted with human U87MG cells overexpressing […] integrin at 0.148 MBq/0.1 mL after 60 mins by gamma counting in presence of 3 mg/kg c(RGDyk); type: ADME, organism-based, U-87MG ATCC; design: dose 3 mg/kg; settings: in vivo, 1 h; procedure, shortened: as §1
[3] = system: Muscle tissue; test: Drug uptake in muscle of BALB/c nude mouse xenografted with human U87MG cells over expressing […] integrin at 0.148 MBq/0.1 mL after 60 mins by gamma counting in presence of 3 mg/kg c(RGDyk); type: ADME, organism-based, U-87MG ATCC; design: dose 3 mg/kg; settings: in vivo, 1 h; procedure, shortened: as §1
[4] = system: Lung; test: Drug uptake in lung of BALB/c nude mouse xenografted with human U87MG cells over expressing […] integrin at 0.148 MBq/0.1 mL after 60 mins by gamma counting in presence of 3 mg/kg c(RGDyk); type: ADME, organism-based, U-87MG ATCC; design: dose 3 mg/kg; settings: in vivo, 1 h; procedure, shortened: as §1
[5] = system: Liver; test: Drug uptake in liver of BALB/c nude mouse xenografted with human U87MG cells over expressing […] integrin at 0.148 MBq/0.1 mL after 60 mins by gamma counting in presence of 3 mg/kg c(RGDyk); type: ADME, organism-based, U-87MG ATCC; design: dose 3 mg/kg; settings: in vivo, 1 h; procedure, shortened: as §1
[6] = system: Spleen; test: Drug uptake in spleen of BALB/c nude mouse xenografted with human U87MG cells over expressing […] integrin at 0.148 MBq/0.1 mL after 60 mins by gamma counting in presence of 3 mg/kg c(RGDyk); type: ADME, organism-based, U-87MG ATCC; design: dose 3 mg/kg; settings: in vivo, 1 h; procedure, shortened: as §1
[7] = system: Stomach; test: Drug uptake in stomach of BALB/c nude mouse xenografted with human U87MG cells over expressing […] integrin at 0.148 MBq/0.1 mL after 60 mins by gamma counting in presence of 3 mg/kg c(RGDyk); type: ADME, organism-based, U-87MG ATCC; design: dose 3 mg/kg; settings: in vivo, 1 h; procedure, shortened: as §1
[8] = system: Intestine; test: Drug uptake in intestine of BALB/c nude mouse xenografted with human U87MG cells over expressing […] integrin at 0.148 MBq/0.1 mL after 60 mins by gamma counting in presence of 3 mg/kg c(RGDyk); type: ADME, organism-based, U-87MG ATCC; design: dose 3 mg/kg; settings: in vivo, 1 h; procedure, shortened: as §1
[9] = system: Kidney; test: Drug uptake in kidney of BALB/c nude mouse xenografted with human U87MG cells over expressing […] integrin at 0.148 MBq/0.1 mL after 60 mins by gamma counting in presence of 3 mg/kg c(RGDyk); type: ADME, organism-based, U-87MG ATCC; design: dose 3 mg/kg; settings: in vivo, 1 h; procedure, shortened: as §1
[10] = system: Bone; test: Drug uptake in bone of BALB/c nude mouse xenografted with human U87MG cells over expressing […] integrin at 0.148 MBq/0.1 mL after 60 mins by gamma counting in presence of 3 mg/kg c(RGDyk); type: ADME, organism-based, Bone element, U-87MG ATCC; design: dose 3 mg/kg; settings: in vivo, 1 h; procedure, shortened: as §1
[11] = Drug uptake in human U87MG cells over expressing […] integrin xenografted in BALB/c nude mouse tumor at 11.1 MBq/0.1 mL, iv after 2 hrs by PET/CT imaging; type: ADME, organism-based, Neoplasm, U-87MG ATCC; settings: in vivo
Procedure, shortened: (§2)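 Glioma-xenografted BALB/c nude mice were injected by tail vein; inhibition groups were co-injected with cold c(RGDyK) 3 mg/kg. Under 2% isoflurane, dynamic small-animal PET/CT was acquired at 1 and 2 h, with decay-corrected images. SUV = tissue activity concentration (MBq/mL) / (injected dose (MBq) / body weight (g)). Normal tissue reference was the left shoulder.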

[12] = system: Urinary bladder; test: Drug uptake in bladder of BALB/c nude mouse xenografted with human U87MG cells over expressing […] integrin at 11.1 MBq/0.1 mL, iv after 1 to 2 hrs by PET/CT imaging; type: ADME, organism-based, U-87MG ATCC; settings: in vivo; procedure, shortened: as §2
[13] = Chemical stability of the compound after 4 hrs by ITLC-SG analysis; type: physicochemical
Procedure, shortened: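 After Al18F labeling (pH 4 sodium acetate buffer, 110 °C, 10 min), stability of the labeled conjugate was followed in the labeling medium at room temperature for 240 min. Decomposition was checked by ITLC-SG; unbound [18F]AlF stays at the origin, the labeled peptide runs to the solvent front.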

[14] = Stability of the compound in human serum for 4 hrs by ITLC-SG analysis; type: ADME, cell-free
Procedure, shortened: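 Labeled conjugate was incubated in human serum at 37 °C for 240 min. Decomposition was checked by ITLC-SG; unbound [18F]AlF stays at the origin, the labeled peptide runs to the solvent front.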

[15] = Drug uptake in human U87MG cells over expressing […] integrin xenografted BALB/c nude mouse tumor at 0.148 MBq/0.1 mL, iv after 60 mins by gamma counting; type: ADME, organism-based, Neoplasm, U-87MG ATCC; settings: in vivo, 1 h; procedure, shortened: as §1
[16] = system: Blood; test: Drug uptake in blood of BALB/c nude mouse xenografted with human U87MG cells over expressing […] integrin at 0.148 MBq/0.1 mL, iv after 60 mins by gamma counting; type: ADME, organism-based, U-87MG ATCC; settings: in vivo, 1 h; procedure, shortened: as §1
[17] = system: Muscle tissue; test: Drug uptake in muscle of BALB/c nude mouse xenografted with human U87MG cells over expressing […] integrin at 0.148 MBq/0.1 mL, iv after 60 mins by gamma counting; type: ADME, organism-based, U-87MG ATCC; settings: in vivo, 1 h; procedure, shortened: as §1
[18] = system: Pancreas; test: Drug uptake in pancreas of BALB/c nude mouse xenografted with human U87MG cells over expressing […] integrin at 0.148 MBq/0.1 mL, iv after 60 mins by gamma counting; type: ADME, organism-based, U-87MG ATCC; settings: in vivo, 1 h; procedure, shortened: as §1
[19] = system: Heart; test: Drug uptake in heart of BALB/c nude mouse xenografted with human U87MG cells over expressing […] integrin at 0.148 MBq/0.1 mL, iv after 60 mins by gamma counting; type: ADME, organism-based, U-87MG ATCC; settings: in vivo, 1 h; procedure, shortened: as §1
[20] = system: Lung; test: Drug uptake in lung of BALB/c nude mouse xenografted with human U87MG cells over expressing […] integrin at 0.148 MBq/0.1 mL, iv after 60 mins by gamma counting; type: ADME, organism-based, U-87MG ATCC; settings: in vivo, 1 h; procedure, shortened: as §1
[21] = system: Liver; test: Drug uptake in liver of BALB/c nude mouse xenografted with human U87MG cells over expressing […] integrin at 0.148 MBq/0.1 mL, iv after 60 mins by gamma counting; type: ADME, organism-based, U-87MG ATCC; settings: in vivo, 1 h; procedure, shortened: as §1
[22] = system: Spleen; test: Drug uptake in spleen of BALB/c nude mouse xenografted with human U87MG cells over expressing […] integrin at 0.148 MBq/0.1 mL, iv after 60 mins by gamma counting; type: ADME, organism-based, U-87MG ATCC; settings: in vivo, 1 h; procedure, shortened: as §1
[23] = system: Stomach; test: Drug uptake in stomach of BALB/c nude mouse xenografted with human U87MG cells over expressing […] integrin at 0.148 MBq/0.1 mL, iv after 60 mins by gamma counting; type: ADME, organism-based, U-87MG ATCC; settings: in vivo, 1 h; procedure, shortened: as §1
[24] = system: Intestine; test: Drug uptake in intestine of BALB/c nude mouse xenografted with human U87MG cells over expressing […] integrin at 0.148 MBq/0.1 mL, iv after 60 mins by gamma counting; type: ADME, organism-based, U-87MG ATCC; settings: in vivo, 1 h; procedure, shortened: as §1
[25] = system: Kidney; test: Drug uptake in kidney of BALB/c nude mouse xenografted with human U87MG cells over expressing […] integrin at 0.148 MBq/0.1 mL, iv after 60 mins by gamma counting; type: ADME, organism-based, U-87MG ATCC; settings: in vivo, 1 h; procedure, shortened: as §1
[26] = system: Bone; test: Drug uptake in bone of BALB/c nude mouse xenografted with human U87MG cells over expressing […] integrin at 0.148 MBq/0.1 mL, iv after 60 mins by gamma counting; type: ADME, organism-based, Bone element, U-87MG ATCC; settings: in vivo, 1 h; procedure, shortened: as §1
[27] = Drug uptake in human U87MG cells over expressing […] integrin xenografted in BALB/c nude mouse tumor at 0.148 MBq/0.1 mL after 1 hr by gamma counting in presence of 3 mg/kg c(RGDyk); type: ADME, organism-based, Neoplasm, U-87MG ATCC; design: dose 3 mg/kg; settings: in vivo; procedure, shortened: as §1
[28] = Drug uptake in human U87MG cells over expressing […] integrin xenografted in BALB/c nude mouse tumor at 11.1 MBq/0.1 mL, iv after 1 hr by PET/CT imaging; type: ADME, organism-based, Neoplasm, U-87MG ATCC; settings: in vivo; procedure, shortened: as §2
[29] = Drug uptake in human U87MG cells overexpressing […] integrin xenografted in BALB/c nude mouse tumor at 11.1 MBq/0.1 mL after 1 hr by PET/CT imaging in presence of 3 mg/kg c(RGDyk); type: ADME, organism-based, Neoplasm, U-87MG ATCC; design: dose 3 mg/kg; settings: in vivo; procedure, shortened: as §2
[30] = system: Heart; test: Drug uptake in heart of BALB/c nude mouse xenografted with human U87MG cells over expressing […] integrin at 0.148 MBq/0.1 mL after 60 mins by gamma counting in presence of 3 mg/kg c(RGDyk); type: ADME, organism-based, U-87MG ATCC; design: dose 3 mg/kg; settings: in vivo, 1 h; procedure, shortened: as §1
[31] = Drug uptake in human U87MG cells overexpressing alphavbeta3 integrin xenografted in BALB/c nude mouse tumor at 11.1 MBq/0.1 mL after 2 hrs by PET/CT imaging in presence of 3 mg/kg c(RGDyk); settings: in vivo

- Drug uptake [1]: Not Active
- Drug uptake [2]: Not Active
- Drug uptake [3]: Not Active
- Drug uptake [4]: Not Active
- Drug uptake [5]: Not Active
- Drug uptake [6]: Not Active
- Drug uptake [7]: Not Active
- Drug uptake [8]: Not Active
- Drug uptake [9]: Not Active
- Drug uptake [10]: Not Active
- SUV [11]: 3.77
- Drug uptake [12]: Active
- remaining at 4 h [13]: > 95%
- remaining at 4 h [14]: > 95%
- Drug uptake [15]: 4.41 % ID/g
- Drug uptake [16]: Active
- Drug uptake [17]: Active
- Drug uptake [18]: Active
- Drug uptake [19]: Active
- Drug uptake [20]: Active
- Drug uptake [21]: Active
- Drug uptake [22]: Active
- Drug uptake [23]: Active
- Drug uptake [24]: Active
- Drug uptake [25]: Active
- Drug uptake [26]: Active
- Drug uptake [27]: 1.33 % ID/g
- SUV [28]: 7.42
- SUV [29]: 0.72
- Drug uptake [30]: Not Active
- SUV [31]: 0.42
SMILES: N=C(N)NCCC[C@@H]1NC(=O)[C@H](CCCCNC(=S)Nc2ccc(CN3CCN4CCN(CC3)CC(=O)[O][Al]([18F])[O]C(=O)C4)cc2)NC(=O)[C@@H](Cc2ccc(O)cc2)NC(=O)[C@H](CC(=O)O)NC(=O)CNC1=O
